Assays:
[1] = Cmax in Wistar rat at 10 mg/kg, iv administered as single dose; assay type: ADME, organism-based; parameters: dose 10 mg/kg, route intravenous; details: in vivo
In short: (§1)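 Single iv or oral dose in 5% dextrose to overnight-fasted animals. Nu/Nu mice: males, 3 per route, saphenous bleeds to 24 h. Han-Wistar rats: males, 3 per route, jugular bleeds to 24 h. Beagle dogs: 2 per sex, iv and po crossover 2 weeks apart, jugular bleeds to 48 h. Plasma by LC/MS/MS; noncompartmental parameters, AUC by linear trapezoid with extrapolation.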

[2] = Half life in Beagle dog at 5 mg/kg, iv administered as single dose; assay type: ADME, organism-based, Canis lupus familiaris; parameters: dose 5 mg/kg, route intravenous; details: in vivo; in short: as §1
[3] = tested on: Rattus norvegicus; assay: AUC (0 to infinity) in Wistar rat at 20 mg/kg, po administered as single dose; details: in vivo
[4] = tested on: L-363; assay: Antiproliferative activity against human L363 cells after 72 hrs by luciferase based assay; assay type: functional, cell-based; details: L-363, 72 h
In short: (§2)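 Cells seeded at 2500–5000/well in complete medium (RPMI1640, McCoy's or DMEM with 10% FCS, by line); compound added after 24 h, 72 h at 37 °C, 5% CO2.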

[5] = molecular target: Serine/threonine-protein kinase PAK 4 (Homo sapiens, UniProt O96013); assay: Inhibition of PAK4
[6] = Renal clearance in Wistar rat at 10 mg/kg, iv administered as single dose; assay type: ADME, organism-based, Kidney; parameters: dose 10 mg/kg, route intravenous; details: in vivo, read-out: CL_renal (converted)
In short: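 Overnight-fasted male Han-Wistar rats got a single 10 mg/kg iv dose in 5% dextrose, three per leg. Jugular blood was drawn from 0.083 to 24 h. Urine was collected over 0–6 and 6–24 h. Plasma and urine were assayed by LC/MS/MS and analysed noncompartmentally. Vss = CL·MRT.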

[7] = Oral bioavailability in nu/nu mouse at 10 mg/kg administered as single dose; assay type: ADME, organism-based; details: in vivo
In short: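 Overnight-fasted male Nu/Nu mice got a single 10 mg/kg dose in 5% dextrose, iv or po, three mice per route. Saphenous blood was drawn at 0.083 (iv) or 0.25 (po), 0.5, 1, 6 and 24 h. Plasma was assayed by LC/MS/MS and analysed noncompartmentally. Tmax is the observed peak time, Vss = CL·MRT, and F is the ratio of dose-normalized AUC∞ po/iv.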

[8] = molecular target: Inhibitor of nuclear factor kappa-B kinase subunit epsilon (Homo sapiens, UniProt Q14164); assay: Inhibition of IKKi
[9] = Cmax in Beagle dog at 10 mg/kg, po administered as single dose; assay type: ADME, organism-based, Canis lupus familiaris; parameters: dose 10 mg/kg, route oral; details: in vivo; in short: as §1
[10] = Clearance in Beagle dog at 5 mg/kg, iv administered as single dose; assay type: ADME, organism-based, Canis lupus familiaris; parameters: dose 5 mg/kg, route intravenous; details: in vivo; in short: as §1
[11] = Half life in Wistar rat at 10 mg/kg, iv administered as single dose; assay type: ADME, organism-based; parameters: dose 10 mg/kg, route intravenous; details: in vivo; in short: as §1
[12] = Oral bioavailability in Beagle dog at 10 mg/kg administered as single dose; assay type: ADME, organism-based, Canis lupus familiaris; details: in vivo
In short: (§3)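 Overnight-fasted Beagle dogs, 2 per sex, in a crossover design: 5 mg/kg iv and 10 mg/kg po, two weeks apart, in 5% dextrose. Jugular blood was drawn up to 48 h, and urine was collected over 0–8, 8–24 and 24–48 h. Samples were assayed by LC/MS/MS and analysed noncompartmentally.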

[13] = tested on: HeLa; assay: Inhibition of DNA synthesis in human HeLa cells at 3 uM assessed as bromodeoxyuridine incorporation after 9 hrs; assay type: functional; parameters: scale not given: the % may be the effect or the level left
In short: (§4)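 Logarithmically growing HeLa cells exposed to 3 µM for set times, labelled with 50 µM BrdU, fixed in 70% ethanol. DNA content by propidium iodide with RNase A, 30 min at 37 °C; BrdU by FITC anti-BrdU after 2N HCl denaturation; percent positive cells by FACS.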

[14] = Half life in Beagle dog at 10 mg/kg, po administered as single dose; assay type: ADME, organism-based, Canis lupus familiaris; parameters: dose 10 mg/kg, route oral; details: in vivo; in short: as §1
[15] = Inhibition of CK2
[16] = tested on: HeLa; assay: Cell cycle arrest in human HeLa cells assessed as accumulation at G1/S phase at 3 uM by fluorescence activated cell sorting; assay type: functional, cell-based; in short: as §4
[17] = Antiproliferative activity against mouse NIH/3T3 cells after 72 hrs by luciferase based assay; assay type: cell-based; details: NIH3T3, 72 h; in short: as §2
[18] = tested on: NHDF; assay: Antiproliferative activity against human NHDF cells after 72 hrs by luciferase based assay; assay type: cell-based
[19] = Inhibition of PDGFR
[20] = molecular target: Cyclin-dependent kinase 4 (Homo sapiens, UniProt P11802); assay: Inhibition of CDK4
[21] = tested on: SW48; assay: Antiproliferative activity against human SW48 cells after 72 hrs by luciferase based assay; assay type: functional, cell-based; details: SW48, 72 h; in short: as §2
[22] = Tmax in Beagle dog at 10 mg/kg, po administered as single dose; assay type: ADME, organism-based, Canis lupus familiaris; parameters: dose 10 mg/kg, route oral; details: in vivo; in short: as §3
[23] = Cmax in nu/nu mouse at 10 mg/kg, po administered as single dose; assay type: ADME, organism-based; parameters: dose 10 mg/kg, route oral; details: in vivo; in short: as §1
[24] = Cmax in Wistar rat at 20 mg/kg, po administered as single dose; details: in vivo
[25] = tested on: HeLa; assay: Inhibition of DNA synthesis in human HeLa cells at 3 uM assessed as bromodeoxyuridine incorporation after 6 hrs; assay type: functional; parameters: scale not given: the % may be the effect or the level left; in short: as §4
[26] = molecular target: Proto-oncogene tyrosine-protein kinase receptor Ret (Homo sapiens, UniProt P07949); assay: Inhibition of RET
[27] = molecular target: Cyclin-dependent kinase 9 (Homo sapiens, UniProt P50750); assay: Inhibition of CDK9
[28] = molecular target: Insulin receptor (Homo sapiens, UniProt P06213); assay: Inhibition of IR
[29] = molecular target: Aurora kinase A (Homo sapiens, UniProt O14965); assay: Inhibition of AUR2
[30] = Half life in Wistar rat at 20 mg/kg, po administered as single dose; details: in vivo
[31] = molecular target: Mast/stem cell growth factor receptor Kit (Homo sapiens, UniProt P10721); assay: Inhibition of KIT
[32] = Renal clearance in Beagle dog at 5 mg/kg, iv administered as single dose; assay type: ADME, organism-based, Canis lupus familiaris, Kidney; parameters: dose 5 mg/kg, route intravenous; details: in vivo, read-out: CL_renal (converted); in short: as §3
[33] = tested on: Rattus norvegicus; assay: Oral bioavailability in Wistar rat at 20 mg/kg, po administered as single dose; details: in vivo
[34] = tested on: Hepatocyte; assay: Metabolic stability in rat hepatocytes assessed as intrinsic clearance at 1 uM; assay type: cell-based; details: Liver
[35] = molecular target: Hepatocyte growth factor receptor (Homo sapiens, UniProt P08581); assay: Inhibition of MET
[36] = molecular target: Cell division cycle 7-related protein kinase (Homo sapiens, UniProt O00311); assay: Inhibition of human Cdc7 in human A2780 cells assessed as inhibition of Ser40 phosphorylation of Mcm2 protein after 4 hrs; assay type: cell-based
In short: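 A2780 cells exposed for 4 h to a range of concentrations, then lysed in 50 mmol/L Tris-HCl pH 6.8, 1% SDS, 1 mmol/L DTT and sonicated 10 s. 15 µg protein per lane ([…]) was taken for Western blot with phospho-specific antibodies to MCM2 Ser40 and Ser53.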

[37] = molecular target: Vascular endothelial growth factor receptor 3 (Homo sapiens, UniProt P35916); assay: Inhibition of VEGFR3
[38] = molecular target: Serine/threonine-protein kinase 26 (Homo sapiens, UniProt Q9P289); assay: Inhibition of MST4
[39] = molecular target: Mitogen-activated protein kinase 11 (Homo sapiens, UniProt Q15759); assay: Inhibition of P38beta
Mitogen-activated protein kinase 11, sequence (Q15759 whole entry): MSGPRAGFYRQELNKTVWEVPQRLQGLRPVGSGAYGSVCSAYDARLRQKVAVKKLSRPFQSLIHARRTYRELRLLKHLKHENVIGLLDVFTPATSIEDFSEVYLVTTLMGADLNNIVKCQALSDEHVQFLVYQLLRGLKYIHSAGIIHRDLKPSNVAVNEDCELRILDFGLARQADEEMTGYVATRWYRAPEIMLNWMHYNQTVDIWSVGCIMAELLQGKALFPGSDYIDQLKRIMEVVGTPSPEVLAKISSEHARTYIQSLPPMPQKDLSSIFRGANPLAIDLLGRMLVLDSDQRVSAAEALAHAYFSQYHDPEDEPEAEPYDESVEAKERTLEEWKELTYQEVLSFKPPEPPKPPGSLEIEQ

Serine/threonine-protein kinase PAK 4, sequence (O96013 whole entry): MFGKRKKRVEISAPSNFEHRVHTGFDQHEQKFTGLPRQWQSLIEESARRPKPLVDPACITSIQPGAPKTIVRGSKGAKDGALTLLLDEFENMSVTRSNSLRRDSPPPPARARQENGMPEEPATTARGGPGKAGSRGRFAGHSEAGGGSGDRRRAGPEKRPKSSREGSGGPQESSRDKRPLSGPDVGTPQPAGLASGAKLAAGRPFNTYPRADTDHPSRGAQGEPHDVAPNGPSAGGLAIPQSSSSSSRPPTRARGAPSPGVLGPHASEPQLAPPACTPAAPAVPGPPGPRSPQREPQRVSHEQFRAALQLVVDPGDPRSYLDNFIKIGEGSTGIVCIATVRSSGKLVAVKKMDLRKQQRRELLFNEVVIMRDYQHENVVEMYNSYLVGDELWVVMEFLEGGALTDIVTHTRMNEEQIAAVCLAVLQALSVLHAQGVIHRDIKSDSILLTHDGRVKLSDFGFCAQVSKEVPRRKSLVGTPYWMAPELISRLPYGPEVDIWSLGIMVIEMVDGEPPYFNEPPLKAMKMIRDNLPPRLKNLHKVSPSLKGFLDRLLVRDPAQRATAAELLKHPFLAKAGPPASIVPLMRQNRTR
Mast/stem cell growth factor receptor Kit, sequence (P10721 whole entry): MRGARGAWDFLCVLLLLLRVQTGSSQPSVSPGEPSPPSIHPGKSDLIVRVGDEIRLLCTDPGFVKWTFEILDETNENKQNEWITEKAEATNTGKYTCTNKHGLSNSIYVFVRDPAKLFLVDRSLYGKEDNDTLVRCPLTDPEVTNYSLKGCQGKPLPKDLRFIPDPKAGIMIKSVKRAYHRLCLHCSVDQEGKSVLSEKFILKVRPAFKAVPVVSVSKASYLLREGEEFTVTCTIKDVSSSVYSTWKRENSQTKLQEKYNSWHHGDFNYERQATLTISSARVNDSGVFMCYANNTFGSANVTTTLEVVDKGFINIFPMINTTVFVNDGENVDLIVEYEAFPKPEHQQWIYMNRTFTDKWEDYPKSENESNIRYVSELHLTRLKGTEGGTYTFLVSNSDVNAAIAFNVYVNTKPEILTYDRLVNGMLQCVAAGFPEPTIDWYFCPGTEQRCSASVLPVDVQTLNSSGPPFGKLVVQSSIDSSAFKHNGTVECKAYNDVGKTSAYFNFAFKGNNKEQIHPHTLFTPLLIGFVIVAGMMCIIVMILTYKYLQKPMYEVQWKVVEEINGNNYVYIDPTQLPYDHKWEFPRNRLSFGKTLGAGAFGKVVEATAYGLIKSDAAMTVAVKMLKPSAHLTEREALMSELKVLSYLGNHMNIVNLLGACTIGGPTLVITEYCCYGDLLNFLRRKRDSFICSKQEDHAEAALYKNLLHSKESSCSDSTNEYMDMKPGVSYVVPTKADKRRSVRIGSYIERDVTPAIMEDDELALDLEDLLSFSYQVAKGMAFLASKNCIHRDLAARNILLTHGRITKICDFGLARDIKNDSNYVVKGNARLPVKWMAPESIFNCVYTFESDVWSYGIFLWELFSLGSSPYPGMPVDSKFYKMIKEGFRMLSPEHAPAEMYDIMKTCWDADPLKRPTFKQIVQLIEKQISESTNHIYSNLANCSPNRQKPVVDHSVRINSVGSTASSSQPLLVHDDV
Hepatocyte growth factor receptor, sequence (P08581 whole entry): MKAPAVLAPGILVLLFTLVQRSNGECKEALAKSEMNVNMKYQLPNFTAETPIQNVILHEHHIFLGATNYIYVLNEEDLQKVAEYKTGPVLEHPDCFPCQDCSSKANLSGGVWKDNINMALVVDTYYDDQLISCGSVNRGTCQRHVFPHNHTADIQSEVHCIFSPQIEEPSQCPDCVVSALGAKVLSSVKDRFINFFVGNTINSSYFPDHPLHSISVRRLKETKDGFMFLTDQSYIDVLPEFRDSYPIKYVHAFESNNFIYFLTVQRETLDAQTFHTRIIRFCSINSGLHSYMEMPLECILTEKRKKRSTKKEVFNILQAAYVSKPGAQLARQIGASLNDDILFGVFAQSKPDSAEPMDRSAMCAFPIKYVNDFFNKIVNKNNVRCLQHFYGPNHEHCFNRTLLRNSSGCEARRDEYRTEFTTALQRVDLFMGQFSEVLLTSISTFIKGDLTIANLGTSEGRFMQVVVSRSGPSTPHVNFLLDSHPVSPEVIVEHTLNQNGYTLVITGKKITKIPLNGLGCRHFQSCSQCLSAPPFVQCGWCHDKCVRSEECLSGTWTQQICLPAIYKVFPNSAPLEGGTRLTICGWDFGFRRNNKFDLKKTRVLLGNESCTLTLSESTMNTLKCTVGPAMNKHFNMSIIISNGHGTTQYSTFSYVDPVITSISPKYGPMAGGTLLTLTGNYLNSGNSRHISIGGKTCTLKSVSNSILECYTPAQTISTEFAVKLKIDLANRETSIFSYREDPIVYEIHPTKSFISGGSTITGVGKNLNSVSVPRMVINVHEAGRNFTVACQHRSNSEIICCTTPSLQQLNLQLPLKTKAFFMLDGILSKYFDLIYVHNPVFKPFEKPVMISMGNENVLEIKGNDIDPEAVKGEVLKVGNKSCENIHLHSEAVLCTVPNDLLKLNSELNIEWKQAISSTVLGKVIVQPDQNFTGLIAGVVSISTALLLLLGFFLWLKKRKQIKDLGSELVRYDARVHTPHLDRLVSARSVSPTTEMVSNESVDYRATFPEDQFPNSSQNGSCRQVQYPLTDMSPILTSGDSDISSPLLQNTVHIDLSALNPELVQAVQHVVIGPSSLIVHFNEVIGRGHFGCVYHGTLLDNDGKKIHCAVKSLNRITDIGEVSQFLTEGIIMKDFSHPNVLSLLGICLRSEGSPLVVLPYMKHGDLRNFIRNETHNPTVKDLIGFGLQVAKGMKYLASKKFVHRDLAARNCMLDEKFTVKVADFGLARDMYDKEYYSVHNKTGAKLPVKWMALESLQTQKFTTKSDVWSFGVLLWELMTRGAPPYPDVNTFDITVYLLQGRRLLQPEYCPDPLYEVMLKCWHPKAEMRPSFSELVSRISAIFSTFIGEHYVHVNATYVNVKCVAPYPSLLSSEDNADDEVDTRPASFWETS
Cell division cycle 7-related protein kinase, sequence (O00311 whole entry, looked up): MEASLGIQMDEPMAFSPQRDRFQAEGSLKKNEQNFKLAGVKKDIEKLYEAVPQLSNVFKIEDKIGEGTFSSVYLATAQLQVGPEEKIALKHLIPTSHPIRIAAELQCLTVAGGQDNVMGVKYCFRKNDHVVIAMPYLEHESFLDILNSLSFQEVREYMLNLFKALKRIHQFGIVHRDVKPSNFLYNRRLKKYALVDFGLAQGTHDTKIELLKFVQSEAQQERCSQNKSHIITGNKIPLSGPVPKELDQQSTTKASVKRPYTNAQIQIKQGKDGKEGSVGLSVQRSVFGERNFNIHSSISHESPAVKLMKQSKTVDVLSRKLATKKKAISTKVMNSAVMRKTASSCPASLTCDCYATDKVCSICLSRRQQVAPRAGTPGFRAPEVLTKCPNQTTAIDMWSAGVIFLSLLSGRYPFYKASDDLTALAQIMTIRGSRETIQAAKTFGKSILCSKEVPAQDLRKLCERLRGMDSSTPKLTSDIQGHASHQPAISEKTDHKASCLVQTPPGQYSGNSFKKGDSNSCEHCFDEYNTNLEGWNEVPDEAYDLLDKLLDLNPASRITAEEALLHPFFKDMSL
Serine/threonine-protein kinase 26, sequence (Q9P289 whole entry): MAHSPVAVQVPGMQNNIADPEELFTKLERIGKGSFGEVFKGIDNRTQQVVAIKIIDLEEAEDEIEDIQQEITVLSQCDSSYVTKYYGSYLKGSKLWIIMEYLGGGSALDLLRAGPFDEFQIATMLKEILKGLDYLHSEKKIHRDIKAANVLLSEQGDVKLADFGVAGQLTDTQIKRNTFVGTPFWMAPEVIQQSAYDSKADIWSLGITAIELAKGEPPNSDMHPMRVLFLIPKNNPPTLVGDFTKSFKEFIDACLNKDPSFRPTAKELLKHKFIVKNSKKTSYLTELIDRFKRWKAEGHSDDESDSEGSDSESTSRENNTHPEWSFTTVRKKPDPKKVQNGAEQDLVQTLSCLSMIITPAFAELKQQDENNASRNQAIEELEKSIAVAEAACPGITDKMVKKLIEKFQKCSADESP
Cyclin-dependent kinase 4, sequence (P11802 whole entry): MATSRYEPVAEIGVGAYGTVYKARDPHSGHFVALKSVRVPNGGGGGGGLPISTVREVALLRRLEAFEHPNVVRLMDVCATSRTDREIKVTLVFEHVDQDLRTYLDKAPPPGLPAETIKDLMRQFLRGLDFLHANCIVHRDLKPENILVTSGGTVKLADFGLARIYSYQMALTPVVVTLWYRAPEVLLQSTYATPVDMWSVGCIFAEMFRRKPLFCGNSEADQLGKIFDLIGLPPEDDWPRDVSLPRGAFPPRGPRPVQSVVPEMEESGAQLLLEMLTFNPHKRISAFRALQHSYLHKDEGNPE
Cyclin-dependent kinase 9, sequence (P50750 whole entry): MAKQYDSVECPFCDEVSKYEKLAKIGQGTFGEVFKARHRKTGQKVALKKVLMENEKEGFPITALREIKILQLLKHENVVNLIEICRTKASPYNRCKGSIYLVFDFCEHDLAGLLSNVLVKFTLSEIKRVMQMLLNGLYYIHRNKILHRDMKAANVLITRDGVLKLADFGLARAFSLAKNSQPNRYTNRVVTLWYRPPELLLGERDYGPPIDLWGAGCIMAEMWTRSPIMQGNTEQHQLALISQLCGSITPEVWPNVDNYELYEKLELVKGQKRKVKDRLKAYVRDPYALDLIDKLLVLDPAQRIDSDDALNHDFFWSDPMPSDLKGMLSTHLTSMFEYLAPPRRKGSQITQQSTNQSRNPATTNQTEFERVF

Compound Nc1nccc(-c2cc3c([nH]2)[C@@H](CCF)CNC3=O)n1 has a Cmax [1] of 15.7 µM, a half-life [2] of 0.6 h and an AUC [3] of 18.9 µM·h. The IC50 [4] was 1.3 µM, the IC50 [5] was over 4 µM and the CL renal [6] was 18.3 mL/min/kg. For the same compound, the bioavailability [7] was 53%, the IC50 [8] was over 4 µM and the Cmax [9] was 5.5 µM. The clearance [10] was 53.3 mL/min/kg, the half-life [11] was 1.3 h and the bioavailability [12] was 51%. It also gave an Activity [13] of 6%, a half-life [14] of 1.2 h and an IC50 [15] of 0.359 µM. For the same compound, the Activity [16] was “Active”, the IC50 [17] was 2.5 µM and the IC50 [18] was 1.6 µM. The IC50 [19] was over 4 µM, the IC50 [20] was over 4 µM and the IC50 [21] was 0.9 µM. The Tmax [22] was 0.3 h, the Cmax [23] was 2.6 µM and the Cmax [24] was 2 µM. It also gave an Activity [25] of 16%, an IC50 [26] of over 4 µM and an IC50 [27] of 0.028 µM. The IC50 [28] was over 4 µM, the IC50 [29] was over 4 µM and the half-life [30] was 6.2 h. For the same compound, the IC50 [31] was over 4 µM, the CL renal [32] was 6.67 mL/min/kg and the F [33] was 33%. The CL (mL.min-1.kg-1) [34] was 5, the IC50 [35] was over 4 µM and the MED [36] was 0.6 µM. It also gave an IC50 [37] of over 4 µM, an IC50 [38] of over 4 µM and an IC50 [39] of over 4 µM.

From ChEMBL document CHEMBL1139384, “First Cdc7 kinase inhibitors: pyrrolopyridinones as potent and orally active antitumor agents. 2. Lead discovery” (J Med Chem, 2009)
